HePTP inhibitor: blocks human HePTP tyrosine phosphatase | recombinant HePTP phosphatase activity, OD absorbance | inhibition, % at 20 µM | 110,000 tested, 0.64% active | AID 521; in the data active = inhibition above about 50%;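 also: plate controls were vehicle for no effect and reference inhibitor for full effect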
E coli WT exp: growth inhibitors of E. coli BW25113 wild type; 98,000 tested, 0.15% active; AID 710; OD600 absorbance; growth inhibition, % at 100 µM;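 active = growth inhibition above about 50% at one test dose, limit read from the data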;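 also: growth measured after 20 h incubation at 37 °C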
PLAP activator: human PLAP activation; P05187; purified PLAP enzyme, luminescent substrate read-out; hits give high values; activation fold at 20 µM; 96,000 tested, 1.2% active; AID 696; in the data active = activation fold above about 2
Target sequence (P05187 whole entry, looked up): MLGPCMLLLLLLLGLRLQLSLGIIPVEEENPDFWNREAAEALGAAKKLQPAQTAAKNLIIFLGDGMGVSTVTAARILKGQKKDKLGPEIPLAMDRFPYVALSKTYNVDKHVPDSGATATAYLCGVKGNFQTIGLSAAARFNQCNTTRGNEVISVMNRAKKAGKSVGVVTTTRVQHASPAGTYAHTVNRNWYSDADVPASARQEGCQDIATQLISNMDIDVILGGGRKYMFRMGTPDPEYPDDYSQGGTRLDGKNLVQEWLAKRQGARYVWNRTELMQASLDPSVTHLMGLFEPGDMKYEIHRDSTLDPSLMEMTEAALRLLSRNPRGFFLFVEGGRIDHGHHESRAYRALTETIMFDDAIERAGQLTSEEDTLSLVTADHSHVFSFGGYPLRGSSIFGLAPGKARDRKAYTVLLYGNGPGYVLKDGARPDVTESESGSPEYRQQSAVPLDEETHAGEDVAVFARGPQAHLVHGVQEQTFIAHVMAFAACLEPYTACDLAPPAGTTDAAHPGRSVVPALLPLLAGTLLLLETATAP
PostGolgi ctrl: growth of the yeast control strain, post-Golgi counter-screen; efflux-deficient yeast background strain, growth absorbance A615, 16 h; inhibition, % at 10 µM; 98,000 tested, 5% active; AID 738
Ecoli tolC: E. coli tolC mutant growth inhibition; E. coli BW25113 tolC mutant growth, OD615; growth inhibition, % at 10 µM (by protocol); 65,000 tested, 2.2% active; AID 573;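 active = growth inhibition at or above a cutoff equal to the mean over every tested compound plus 3 SD, cut at about 60% in these data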;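 also: growth measured after 20 h incubation at 37 °C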
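Doses: one dose of 10 µM final / Material: E. coli BW25113 ΔtolC::kan, tolC deletion mutant strain / Buffer or medium: LB with kanamycin 50 µg/mL / Evaluation: percent growth inhibition / Detection: optical density read at 615 nm / Incubation: 37 °C, 20 h exposure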
PostGolgi yeast: growth inhibition of a yeast mutant, post-Golgi transport screen; 98,000 tested, 0.9% active; AID 739; post-Golgi transport phenotypic cell assay; inhibition, % at 10 µM;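 also: yeast cells grown in 1536-well plates; yeast grown about 18 h at 30C before absorbance read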
* = called active by the depositor. Sampled rows, rich in hits. Any-hit rate of the full collection: about 5.4%. Rule as the data show it, unless noted: active = inhibition above about 30%; inactive = the rest.

How did CCOc1ccc2c(c1)n(CO)c(=S)n2CO do in these assays?
HePTP inhibitor: 1; E coli WT exp: 10; PLAP activator: 2.3*; PostGolgi ctrl: 20; Ecoli tolC: -1; PostGolgi yeast: -6

What do the screens show for `Nc1ncnc2nc(SCc3ccc(Cl)cc3Cl)[nH]c12`?
E coli WT exp: -2; PLAP activator: 2.3*; PostGolgi ctrl: 18; PostGolgi yeast: -5

How did Oc1ccc(Cl)cc1-c1cc(-c2ccccc2)n[nH]1 do in these assays?
HePTP inhibitor: 6; E coli WT exp: 1; PLAP activator: 1.1; PostGolgi ctrl: 65*; Ecoli tolC: 100*; PostGolgi yeast: 8

How did Cc1ccc(Cl)cc1N1CCN(C(=O)c2ccc(NS(=O)(=O)c3c(C)noc3C)cc2)CC1 do in these assays?
HePTP inhibitor: -5; E coli WT exp: -19; PLAP activator: 1.5; PostGolgi ctrl: -5; Ecoli tolC: 71*; PostGolgi yeast: 1

What do the screens show for `COc1ccc(OC)c(NC(=O)COC(=O)c2c3c(nc4ccccc24)CCCC3)c1`?
E coli WT exp: 0; PLAP activator: 0.8; PostGolgi ctrl: 11; PostGolgi yeast: 16

How did Oc1cccc(C=NC2CCCCC2)c1 do in these assays?
HePTP inhibitor: 64*

What do the screens show for `CC(=O)Nc1cccc(/C(C)=N/N=C2/NC(=O)C(CC(=O)Nc3ccc(C(=O)O)cc3)S2)c1` (stereo not given)?
HePTP inhibitor: 3

Results for Cc1ccc(/C(O)=C2\C(=O)C(=O)N(c3ccc(O)cc3)C2c2cccc(F)c2)cc1 (stereo not given) ?
HePTP inhibitor: 2

Results for COc1cccc(NS(=O)(=O)c2ccc3[nH]cc(C(=O)NCCC(C)C)c(=O)c3c2)c1 ?
HePTP inhibitor: 6; E coli WT exp: 2; PLAP activator: 1; PostGolgi ctrl: 41*; Ecoli tolC: 31; PostGolgi yeast: 9

What do the screens show for `COc1ccc(Oc2c(-c3ccc(O)cc3O)n[nH]c2C)cc1`?
HePTP inhibitor: 10; E coli WT exp: 17; PLAP activator: 1.8; PostGolgi ctrl: 1; Ecoli tolC: 54; PostGolgi yeast: 0

How did CCCn1c(SCC(=O)c2cc(C)c(C)cc2C)n[nH]c1=O do in these assays?
E coli WT exp: -2; PLAP activator: 2.2*; PostGolgi ctrl: 4; PostGolgi yeast: 2

What do the screens show for `O=C(Nc1ccc(Cl)cc1)OCCn1nnnc1C(c1ccccc1)N1CCOCC1` (stereo not given)?
HePTP inhibitor: 10; E coli WT exp: 30; PLAP activator: 1.5; PostGolgi ctrl: -3; Ecoli tolC: 1; PostGolgi yeast: 0

Results for O=C(CC(C(=O)O)N1CCOCC1)c1ccccc1 (stereo not given) ?
HePTP inhibitor: 103*

Results for O=C1N=c2ccccc2=C1N=Nc1nc(O)c(-c2c(O)[nH]c3ccccc23)s1 ?
HePTP inhibitor: 66*

Results for Cc1ccc(C(=O)N2CCC(C(N)=O)CC2)cc1[N+](=O)[O-] ?
HePTP inhibitor: -2

What do the screens show for `N#Cc1nc(-c2ccc(Cl)cc2)oc1NCCc1ccccn1`?
HePTP inhibitor: 23; E coli WT exp: -13; PLAP activator: 1; PostGolgi ctrl: 6; Ecoli tolC: -1; PostGolgi yeast: -2

Results for CCc1cccc(C)c1NC(=O)COc1ccc(C)cc1C ?
HePTP inhibitor: 8

How did O=C(Nc1nc2c(s1)CCCC2)c1cccs1 do in these assays?
HePTP inhibitor: 7; E coli WT exp: 1; PLAP activator: 1.1; PostGolgi ctrl: 11; Ecoli tolC: 4; PostGolgi yeast: -5

What do the screens show for `Cc1ccc(-c2cc(C(=O)NCc3ccco3)no2)cc1`?
HePTP inhibitor: 2; E coli WT exp: -7; PLAP activator: 1; PostGolgi ctrl: 11; Ecoli tolC: -12; PostGolgi yeast: -21

Results for O=S(=O)(c1cc(Cl)ccc1Cl)N1CCN(c2ccc(F)cc2)CC1 ?
HePTP inhibitor: -17

What do the screens show for `COc1ccc(/C=C2\SC(=S)N(Cc3ccco3)C2=O)cc1OC`?
HePTP inhibitor: -10

What do the screens show for `Cc1cccc(OCC(=O)N/N=C/c2ccc(OC(=O)c3cccs3)cc2)c1`?
HePTP inhibitor: 3

What do the screens show for `CCN(CC)CCCNc1nc2cc(OC)c(OC)cc2c2nc(-c3ccccc3)nn12`?
E coli WT exp: 3; PLAP activator: 2*; PostGolgi ctrl: -1; PostGolgi yeast: 6

Results for CCOC(=O)c1c(C)n(C)c2ccc(OC(=O)c3ccoc3)cc12 ?
HePTP inhibitor: 6; E coli WT exp: -10; PLAP activator: 1.3; PostGolgi ctrl: 32*; Ecoli tolC: -4; PostGolgi yeast: 7

What do the screens show for `CCOC(=O)C(N)Cc1ccc(O)c([N+](=O)[O-])c1` (stereo not given)?
HePTP inhibitor: 7

What do the screens show for `O=C(Nc1ccc2oc(Cc3ccc(Cl)cc3)nc2c1)c1cccnc1`?
HePTP inhibitor: 11; E coli WT exp: -15; PLAP activator: 1.3; PostGolgi ctrl: 4; Ecoli tolC: 69*; PostGolgi yeast: 5

How did CCCOC(=O)c1ccc(Oc2cn[nH]c2-c2ccc(OCC)cc2O)cc1 do in these assays?
HePTP inhibitor: 4; E coli WT exp: 11; PLAP activator: 1.4; PostGolgi ctrl: 0; Ecoli tolC: 70*; PostGolgi yeast: 2

How did O=C(C1CCN(CCCc2ccccc2)CC1)N1CCCCC1 do in these assays?
E coli WT exp: 6; PLAP activator: 1.5; PostGolgi ctrl: 7; PostGolgi yeast: 4

How did COc1ccccc1-c1c(C(F)(F)F)oc2cc(O)ccc2c1=O do in these assays?
HePTP inhibitor: -2

Results for COc1cc(/C=C2/SC(=S)NC2=O)c([N+](=O)[O-])cc1OC ?
HePTP inhibitor: -5

How did Cc1ccc(-n2c(O)c(C=Nc3ccc4c(c3)OCO4)c3ccccc3c2=O)cc1C do in these assays?
E coli WT exp: -5; PLAP activator: 1.2; PostGolgi ctrl: 7; PostGolgi yeast: 1

How did Cc1cc(N/C=C/C(=O)c2ccc(Cl)s2)no1 do in these assays?
HePTP inhibitor: 102*

Results for O=C1NCC(Cn2c3ccccc3c3ccccc32)O1 (stereo not given) ?
HePTP inhibitor: 104*

How did FC(F)(F)c1nnc2ccc(N3CCOCC3)nn12 do in these assays?
HePTP inhibitor: 9; E coli WT exp: -3; PLAP activator: 1.2; PostGolgi ctrl: 15; Ecoli tolC: -15; PostGolgi yeast: 3

What do the screens show for `COc1cc(NC(=O)c2cc(CC(C)C)on2)c(OC)cc1Cl`?
HePTP inhibitor: 4; E coli WT exp: -2; PLAP activator: 0.9; PostGolgi ctrl: 18; Ecoli tolC: 68*; PostGolgi yeast: 2

How did Cc1cc(N2CCN(C(c3ccccc3)c3ccccc3)CC2)n2ncnc2n1 do in these assays?
HePTP inhibitor: 2; E coli WT exp: 1; PLAP activator: 1.4; PostGolgi ctrl: 24; Ecoli tolC: 82*; PostGolgi yeast: 3

Compound activity deposited in PubChem BioAssay by several laboratories.
